# Legend:
# K562 [1] = test: Induction of apoptosis in human K562 cells assessed as viable cells at 0.8 uM after 48 hrs by Annexin V-FITC/propidium iodide-staining based flow cytometric analysis (reference value: 95.75 to 96.56%); assay type: functional; conditions: K562, 48 h, read-out: Activity
# How it was run: (§1)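 K562 seeded at 4 × 10^5 cells/well, 12 h, then exposed 48 h. Cells washed in ice-cold PBS, suspended in binding buffer, stained with annexin V-FITC and PI for 15 min at room temperature in the dark, and read by flow cytometry within 1 h. Cells counted as early/late apoptotic as % of total; n = 3.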
# K562 [2] = test: Induction of apoptosis in human K562 cells assessed as early apoptotic cells at 1.2 uM after 48 hrs by Annexin V-FITC/propidium iodide-staining based flow cytometric analysis (reference value: 0.92 to 1.45%); assay type: functional; how it was run: as §1
# K562 [3] = test: Induction of apoptosis in human K562 cells assessed as viable cells at 0.4 uM after 48 hrs by Annexin V-FITC/propidium iodide-staining based flow cytometric analysis (reference value: 95.75 to 96.56%); assay type: functional; conditions: K562, 48 h, read-out: Activity; how it was run: as §1
# K562 [4] = test: Cytotoxicity against human K562 cells assessed as cell growth inhibition after 48 hrs by MTT assay; assay type: functional, cell-based; conditions: K562, 48 h
# How it was run: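 Suspension cells seeded at 5000/well (HL-60 in IMDM, K562 in RPMI, both with 10% FBS) and treated. MTT then added for 4 h at 37 °C; plates centrifuged at 3000 rpm for 30 min, medium removed, DMSO added, OD570 read. IC50 taken as concentration giving 50% growth inhibition; triplicate.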
# ECa-109 cell line = test: Cytotoxicity against human ECA109 cells assessed as cell growth inhibition after 48 hrs by MTT assay; assay type: functional, cell-based; conditions: ECa-109, 48 h
# How it was run: (§2)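 Adherent cells seeded at 5000/well, left 16−24 h, then exposed 48 h at 37 °C, 5% CO2 in RPMI with 10% FBS. Medium refreshed, MTT added for 4 h at 37 °C, medium removed, formazan dissolved in DMSO, OD570 read. IC50 taken as concentration inhibiting growth by 50%; triplicate.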
# A549 = test: Cytotoxicity against human A549 cells assessed as cell growth inhibition after 48 hrs by MTT assay; assay type: functional, cell-based; conditions: A549, 48 h; how it was run: as §2
# K562 [5] = test: Induction of apoptosis in human K562 cells assessed as necrotic cells at 0.8 uM after 48 hrs by Annexin V-FITC/propidium iodide-staining based flow cytometric analysis (reference value: 0.13 to 0.27%); assay type: functional; how it was run: as §1
# L02 = test: Cytotoxicity against human HL-7702 cells assessed as cell growth inhibition after 48 hrs by MTT assay; assay type: cell-based; conditions: L02, 48 h; how it was run: as §2
# K562 [6] = test: Induction of apoptosis in human K562 cells assessed as necrotic cells at 1.2 uM after 48 hrs by Annexin V-FITC/propidium iodide-staining based flow cytometric analysis (reference value: 0.13 to 0.27%); assay type: functional; how it was run: as §1
# K562 [7] = test: Induction of ROS generation in human K562 cells at 0.5 uM after 48 hrs by DCFH-DA probe based flow cytometric analysis relative to control; assay type: functional
# How it was run: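 K562 seeded at 4 × 10^5 cells/well, 12 h, then treated 48 h. Washed cells loaded with DCFH-DA in FBS-free medium at 37 °C for 30 min, rinsed, read by flow cytometry. ROSup was the positive control; mean ± SD, n = 3.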
# K562 [8] = test: Induction of mitochondrial membrane depolarization in human K562 cells assessed as cells with intact mitochondrial membrane potential at 4 uM after 48 hrs by JC-1 staining based flow cytometric analysis (reference value: 97.63 to 97.67%); assay type: functional
# K562 [9] = test: Induction of apoptosis in human K562 cells assessed as late apoptotic cells at 0.8 uM after 48 hrs by Annexin V-FITC/propidium iodide-staining based flow cytometric analysis (reference value: 2.25 to 2.67%); assay type: functional; how it was run: as §1
smiles,measurement,setting,value
C=C(C)[C@@H]1CC[C@]2(COC(=O)CCCC[P+](c3ccccc3)(c3ccccc3)c3ccccc3)CC[C@]3(C)[C@H](CC[C@@H]4[C@@]5(C)CC[C@H](O)C(C)(C)[C@@H]5CC[C@]43C)[C@@H]12.[Br-],viability at 0.8 µM,K562 [1],63.2%
same,Activity,K562 [2],12.03%
same,viability at 0.4 µM,K562 [3],88.1%
same,IC50,K562 [4],570 nM
same,IC50,ECa-109 cell line,780 nM
same,IC50,A549,610 nM
same,Activity,K562 [5],3.7%
same,IC50,L02,6.62 µM
same,Activity,K562 [6],4.41%
same,Activity,K562 [7],50%
same,Activity,K562 [8],38.18%
same,Activity,K562 [9],20.57%

# Source: ChEMBL document CHEMBL4011654, “Mitochondria-Targeted Lupane Triterpenoid Derivatives and Their Selective Apoptosis-Inducing Anticancer Mechanisms” (J Med Chem, 2017)
